Source: PubChem (Johns Hopkins Ion Channel Center)
MrgX1 allo act: positive allosteric modulators of MrgX1, primary screen, HEK293 cells, Fluo-4 calcium flux | FDSS; stronger effect = higher value | B-score at 10 µM | 310,000 tested, 0.63% active | AID 588675, 2011;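 active means plate-corrected calcium response at least 3 library SD above typical, normal starting fluorescence, not activating the receptor alone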;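 further: compound read alongside a low EC10 to EC30 dose of BAM8-22 agonist; peak minus trough fluorescence over baseline measured at the second addition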
Target sequence (Q96LB2 whole entry, looked up): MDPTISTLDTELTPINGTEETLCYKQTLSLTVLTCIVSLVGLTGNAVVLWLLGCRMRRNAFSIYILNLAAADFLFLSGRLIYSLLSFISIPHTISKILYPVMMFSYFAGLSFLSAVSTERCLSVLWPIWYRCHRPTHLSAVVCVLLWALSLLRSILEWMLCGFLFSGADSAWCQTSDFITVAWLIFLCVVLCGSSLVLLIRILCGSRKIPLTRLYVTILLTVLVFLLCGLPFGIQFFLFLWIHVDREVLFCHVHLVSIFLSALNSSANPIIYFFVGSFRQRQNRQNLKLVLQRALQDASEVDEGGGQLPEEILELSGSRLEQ
RGS4 act: RGS4 potentiators or activators, primary screen, cell-based, HEK293 M3R inducible RGS4, calcium flux. carbachol calcium flux Fluo4; stronger effect = lower value. B-score at 10 µM. 310,000 tested, 0.92% active;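 active means B-score of the integrated calcium signal more than 4 SD below the library mean, with starting fluorescence not abnormally high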;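 further: negative B-score means reduced calcium response which marks RGS4 activation or potentiation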
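Also added: carbachol at ECmax as muscarinic agonist stimulus; Assay system: HEK293 cells with stable M3R and inducible RGS4; Timing: overnight RGS4 induction, 30 min dye load 37 °C, 20 min compound RT; Measured by: Fluo4-AM (2 µM) calcium-flux fluorescence, kinetic read.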
RGS4 block: RGS4 inhibitors, primary screen, cell-based, HEK293 M3R inducible RGS4, calcium flux | AID 463165, 2010 | 310,000 tested, 0.45% active | Regulator of G-protein signaling 4 (Homo sapiens), P49798 | Fluo-4 calcium flux; stronger effect = higher value; triggered by carbachol at its EC20 | B-score at 10 µM;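 active means B-score, a plate-corrected calcium signal, over three deviations above library mean, with baseline fluorescence within five deviations of library mean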;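 further: RGS4 expression induced by doxycycline in cells with stable M3 receptor; B-score is computed from the integrated fluorescence ratio over baseline after carbachol; higher B-score means a larger calcium signal and so more RGS4 inhibition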
MrgX1 agonist: agonists of human MrgX1 receptor, primary screen, HEK293 cells, Fluo-4 calcium flux | B-score at 10 µM | Fluo-4 calcium fluorescence, agonist mode; stronger effect = higher value | 310,000 tested, 0.44% active;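 active means calcium response B-score plate-corrected fluorescence ratio at least 3 library SD, with starting fluorescence B-score inside 5 SD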
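Material: MrgX1-expressing HEK293 cells / Dosing: compound as first of three additions / Incubation: overnight seeding, then 1 h dark dye loading / Signal: Fluo-4 NW calcium fluorescence / Evaluation: B-scored fluorescence response ratio / Benchmarks: positive and negative control wells on each plate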
MrgX1 antagonist: antagonists of human MrgX1 receptor, primary screen, HEK293 cells, Fluo-4 calcium flux | Mas-related G-protein coupled receptor member X1 (Homo sapiens), Q96LB2 | BAM8-22 antagonism; stronger effect = lower value | B-score at 10 µM | 310,000 tested, 1.3% active | AID 588676, 2011;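 active means calcium-response B-score plate-corrected more than 3 library SD below zero, starting fluorescence within 5 deviations, no agonist response on first addition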;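 further: peak minus trough fluorescence over baseline after final BAM8-22 challenge near maximal dose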
Active calls of the source: *; i = inactive; / = not tested or not shown. An excerpt weighted towards active compounds, which were near 3.5% of everything screened.

SMILES	MrgX1 allo act	RGS4 act	RGS4 block	MrgX1 agonist	MrgX1 antagonist
Cc1cc(C)n2nc(SCC(=O)Nc3c(C)n(C)n(-c4ccccc4)c3=O)nc2n1	i	i	i	i	-4.58*
OCCOCCn1c(C(CO)Nc2nc(-c3ccccc3Br)cs2)nc2ccccc21 (stereo not drawn)	i	i	i	i	i
COc1cc(C=O)ccc1OCCSc1ccc(Cl)cc1	i	i	i	i	-5.38*
CCOC(=O)NNC(=O)C1CCC(C)CC1 (stereo not drawn)	i	i	i	i	i
NC(CCCCc1ccccc1)c1cccc2ccccc12 (stereo not drawn)	i	i	i	60.9*	i
CCc1ccc(NSc2ccccc2[N+](=O)[O-])cc1	6.58*	-8.18*	i	i	i
Cc1cccc(-n2nc(C(=O)c3ccco3)cc(-c3nc4ccccc4[nH]3)c2=N)c1	i	-8.08*	i	i	i
COc1ccc(C2N(c3ccccc3)C(=S)N3CCCN23)cc1 (stereo not drawn)	i	i	i	i	i
O=C(CCl)c1cc2c3c(c1)CC(=O)N3CCC2	i	i	17.3*	27*	i
CCC(C)n1c(=S)[nH]c2c(sc3ccc([N+](=O)[O-])cc32)c1=O (stereo not drawn)	9.21*	i	i	i	i
CC1=C/C(=N\OS(=O)(=O)c2ccccc2)C(C)=CC1=O	14.7*	/	/	i	i
CC1CCCCN1S(=O)(=O)c1ccc2c(c1)C(C)(C)C(=O)N2C (stereo not drawn)	i	i	i	i	i
CCCCN(C)CCCNC(=O)c1cn(CC)c2ccc(S(=O)(=O)N3CCc4ccccc4C3)cc2c1=O	i	-7.7*	i	i	i
COc1ccc(F)cc1S(=O)(=O)NCC(=O)NCc1cc(=O)n(C)c(=O)n1C	i	i	i	i	i
Cc1cnc(C(=O)OCC(=O)c2ccc(Br)s2)cn1	i	i	i	i	i
c1coc(-c2nnc3sc(Cc4cccs4)nn23)c1	i	i	i	i	-7.15*
O=C(Cc1cccc(C(F)(F)F)c1)NCc1cccc(Cl)c1	i	i	i	i	i
Cc1ccc2c(c1)C(O)(c1c(C)[nH]c3ccccc13)C(=O)N2 (stereo not drawn)	i	i	6.31*	i	i
CCn1cc(/C=C/C(=O)Nc2c(C)nn(Cc3ccccc3)c2C)cn1	i	i	i	i	i
CCC(C(=O)Nc1ccc2c(c1)OCCO2)n1c(=O)[nH]c2ccccc2c1=O (stereo not drawn)	i	i	i	i	i
NC(=O)N1c2ccccc2C=Cc2ccccc21	i	i	i	i	i
COC(=O)c1ccccc1CON1C(=O)C(C)(C)N(OCc2ccccc2C(=O)OC)C(=O)C1(C)C	i	i	i	i	-8.07*
Cc1ccccc1OCCNc1ccc(C(F)(F)F)cc1[N+](=O)[O-]	i	i	i	i	i
CCc1ccc(Nc2n[n+](-c3ccccc3)c(-c3ccc(N(CC)CC)cc3)s2)cc1	i	i	i	44.7*	i
COc1ccc([C@@H]2[C@@H](C(=O)C(C)(C)C)N3N=Cc4ccccc4[C@@H]3C23C(=O)OC(C)(C)OC3=O)cc1OC	i	-7.17*	i	i	i
COc1ccc(CN(N=O)C2CC(=O)N(c3ccc(OC)cc3)C2=O)cc1 (stereo not drawn)	i	-10.3*	i	i	i
O=[N+]([O-])c1cc(S(=O)(=O)N2CCCCC2)ccc1NCCCN1CCOCC1	i	i	i	i	i
CCOC(=O)COc1ccc(S(=O)(=O)Nc2ccc3c(c2)OCO3)cc1	i	-8.48*	i	i	i
O=C(NC(=S)NNC(=O)c1ccccc1[N+](=O)[O-])c1ccccc1	9.73*	i	i	i	i
Cc1cccc(NC(=O)c2ccc(S(=O)(=O)N(C)C)cc2)c1	i	i	i	i	i
